{
  "source": "ChEMBL document CHEMBL3745632",
  "about": "“Development of a novel sulfonate ester-based prodrug strategy” (Bioorg Med Chem Lett, 2016)",
  "key": {"[1]": {"experiment": "Drug level in HEPES buffer treated with 200 uM (S)-4-sulfamoylphenyl 3-(2-amino-4-methylpentanamido)propane-1-sulfonate in presence of aeromonas proteolytica aminopeptidase by spectrophotometry", "assay_type": "ADME", "details": "vibrio proteolyticus; call rule not given here", "outline": "(§1)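 Each substrate (50 or 200 μM) was incubated with AAP (1.05 units/mL) in 50 mM HEPES (pH 8.0) containing 2% DMSO for varying periods. Release of the corresponding phenol was monitored over time.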"}, "[2]": {"experiment": "Drug level in HEPES buffer treated with 2 mM (S)-2-methylquinolin-8-yl 3-(2-amino-4-methylpentanamido)propane-1-sulfonate for 12 hrs in presence of aeromonas proteolytica aminopeptidase by spectrophotometry", "assay_type": "ADME", "details": "vibrio proteolyticus"}, "[3]": {"experiment": "Drug level in HEPES buffer treated with 200 uM (S)-4-chlorophenyl 3-(2-amino-4-methylpentanamido)propane-1-sulfonate in presence of aeromonas proteolytica aminopeptidase by spectrophotometry", "assay_type": "ADME", "details": "vibrio proteolyticus", "outline": "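Compound at 200 μM incubated for a given period with Aeromonas proteolytica aminopeptidase (1.05 units/mL) in 50 mM HEPES, pH 8.0, containing 2% DMSO. Liberation of the corresponding phenol was followed over time to evaluate the intramolecular cyclization rate k₂.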"}, "[4]": {"experiment": "Drug level in HEPES buffer treated with 50 uM (S)-2-methylquinolin-8-yl 3-(2-amino-4-methylpentanamido)propane-1-sulfonate in presence of aeromonas proteolytica aminopeptidase by spectrophotometry", "assay_type": "ADME", "details": "vibrio proteolyticus", "outline": "as §1"}, "[5]": {"experiment": "Drug level in HEPES buffer treated with 200 uM (S)-4-(trifluoromethyl)phenyl 3-(2-amino-4-methylpentanamido)propane-1-sulfonate in presence of aeromonas proteolytica aminopeptidase by spectrophotometry", "assay_type": "ADME", "details": "vibrio proteolyticus", "outline": "as §1"}, "Liver": {"system": "Liver", "experiment": "Drug level in CD1 mouse liver S9 fraction treated with 5 mM (S)-2-methylquinolin-8-yl 3-(2-amino-4-methylpentanamido)propane-1-sulfonate after 3 hrs by HPLC analysis", "assay_type": "ADME, subcellular", "details": "s9, 3 h"}, "Serum [6]": {"system": "Serum", "experiment": "Drug level in human serum treated with 5 mM (S)-2-methylquinolin-8-yl 3-(2-amino-4-methylpentanamido)propane-1-sulfonate after 24 hrs by HPLC analysis", "assay_type": "ADME, cell-free"}, "[7]": {"experiment": "Retention time of compound by HPLC analysis", "assay_type": "physicochemical"}, "[8]": {"experiment": "Inhibition of aeromonas proteolytica aminopeptidase at 5 uM incubated at pH 8 and 30 degC followed by addition of 50 uM L-leucine-p-nitroanilide substrate by spectrophotometry", "details": "vibrio proteolyticus, pH 8, 5 µM", "outline": "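The prodrug (5 μM) was preincubated with AAP (0.02 units/mL) at pH 8.0 and 30 °C for set times in 10 mM HEPES (pH 8.0) containing 2% DMSO. L-leucine-p-nitroanilide (50 μM) was then added, and its hydrolysis was followed at 25 °C by ΔAbs405 from released p-nitroaniline (ε405 = 10300). In the control, the prodrug was preincubated without enzyme, and AAP was added together with the substrate.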"}, "[9]": {"experiment": "Drug metabolism in HEPES buffer assessed as aeromonas proteolytica aminopeptidase-mediated compound hydrolysis at 2 mM by spectrophotometry", "assay_type": "ADME", "details": "vibrio proteolyticus, 2000 µM"}, "[10]": {"experiment": "Drug metabolism in HEPES buffer assessed as aeromonas proteolytica aminopeptidase-mediated 4-chlorophenol formation at 200 uM by spectrophotometry", "assay_type": "ADME", "details": "vibrio proteolyticus", "outline": "as §1"}, "[11]": {"experiment": "Dissociation constant, pKa of the compound", "assay_type": "physicochemical"}, "[12]": {"experiment": "Drug metabolism in HEPES buffer assessed as aeromonas proteolytica aminopeptidase-mediated Isothiazolidine 1,1-dioxide formation at 200 uM by spectrophotometry", "assay_type": "ADME", "details": "vibrio proteolyticus"}, "[13]": {"experiment": "Drug metabolism in HEPES buffer assessed as aeromonas proteolytica aminopeptidase-mediated 4-(trifluoromethyl)phenol formation at 200 uM by spectrophotometry", "assay_type": "ADME", "details": "vibrio proteolyticus", "outline": "as §1"}, "[14]": {"experiment": "Metabolic stability in CD1 mouse liver S9 fraction assessed as compound remaining at 5 mM by HPLC analysis", "assay_type": "ADME, subcellular", "details": "read-out: Stability"}, "Serum [15]": {"system": "Serum", "experiment": "Metabolic stability in human serum assessed as compound decomposed at 5 mM by HPLC analysis", "assay_type": "ADME", "details": "5000 µM"}, "Serum [16]": {"system": "Serum", "experiment": "Drug metabolism in human serum assessed as 2-methylquinolin-8-ol formation at 5 mM after 24 hrs by HPLC analysis", "assay_type": "ADME, cell-free", "details": "5000 µM"}, "[17]": {"experiment": "Drug metabolism in HEPES buffer assessed as aeromonas proteolytica aminopeptidase-mediated 5-chloroquinolin-8-yl 4-chlorobutane-1-sulfonate formation at 2 mM after 12 hrs by spectrophotometry", "assay_type": "ADME", "details": "vibrio proteolyticus, 2000 µM"}, "[18]": {"experiment": "Metabolic stability in human serum assessed as compound decomposed at 5 mM after 24 hrs by HPLC analysis", "assay_type": "ADME", "details": "read-out: Drug metabolism"}, "[19]": {"experiment": "Drug metabolism in CD1 mouse S9 fraction assessed as 2-methylquinolin-8-yl 3-aminopropane-1-sulfonate formation at 5 mM after 3 hrs by HPLC analysis", "assay_type": "ADME, Liver", "details": "s9, 3 h, 5000 µM"}, "[20]": {"experiment": "Drug metabolism in HEPES buffer assessed as aeromonas proteolytica aminopeptidase-mediated Isothiazolidine 1,1-dioxide formation at 50 uM by spectrophotometry", "assay_type": "ADME", "details": "vibrio proteolyticus"}, "[21]": {"experiment": "Drug metabolism in HEPES buffer assessed as aeromonas proteolytica aminopeptidase-mediated 2-methylquinolin-8-ol formation at 2 mM after 12 hrs by spectrophotometry", "assay_type": "ADME", "details": "vibrio proteolyticus, 2000 µM"}, "[22]": {"experiment": "Drug metabolism in HEPES buffer assessed as aeromonas proteolytica aminopeptidase-mediated Isothiazolidine 1,1-dioxide formation at 2 mM after 12 hrs by spectrophotometry", "assay_type": "ADME", "details": "vibrio proteolyticus, 2000 µM"}, "[23]": {"experiment": "Drug metabolism in HEPES buffer assessed as aeromonas proteolytica aminopeptidase-mediated 5-chloroquinolin-8-yl 3-chloropropane-1-sulfonate formation at 2 mM after 12 hrs by spectrophotometry", "assay_type": "ADME", "details": "vibrio proteolyticus, 2000 µM"}, "[24]": {"experiment": "Drug metabolism in HEPES buffer assessed as aeromonas proteolytica aminopeptidase-mediated 2-methylquinolin-8-ol formation at 50 uM by spectrophotometry", "assay_type": "ADME", "details": "vibrio proteolyticus", "outline": "as §1"}, "Serum [25]": {"system": "Serum", "experiment": "Drug metabolism in human serum assessed as 2-methylquinolin-8-yl 3-aminopropane-1-sulfonate formation at 5 mM after 24 hrs by HPLC analysis", "assay_type": "ADME, cell-free", "details": "5000 µM"}, "[26]": {"experiment": "Drug metabolism in HEPES buffer assessed as aeromonas proteolytica aminopeptidase-mediated compound hydrolysis at 1.3 mM by spectrophotometry", "assay_type": "ADME", "details": "vibrio proteolyticus, 1300 µM"}, "[27]": {"experiment": "Drug metabolism in HEPES buffer assessed as aeromonas proteolytica aminopeptidase-mediated 4-hydroxybenzenesulfonamide formation at 200 uM by spectrophotometry", "assay_type": "ADME", "details": "vibrio proteolyticus", "outline": "as §1"}, "[28]": {"experiment": "Inhibition of aeromonas proteolytica aminopeptidase using L-leucine-p-nitroanilide as substrate by spectrophotometry", "design": "species or system Vibrio proteolyticus"}},
  "data": [
    {"smiles": "NS(=O)(=O)c1ccc(O)cc1", "values": [
      {"measurement": "Drug metabolism", "setting": "[1]", "value": "metabolite_detected"}
    ]},
    {"smiles": "O=S1(=O)CCCN1", "values": [
      {"measurement": "Drug metabolism", "setting": "[2]", "value": "metabolite_detected"},
      {"measurement": "Drug metabolism", "setting": "[3]", "value": "metabolite_detected"},
      {"measurement": "Drug metabolism", "setting": "[4]", "value": "metabolite_detected"},
      {"measurement": "Drug metabolism", "setting": "[1]", "value": "metabolite_detected"},
      {"measurement": "Drug metabolism", "setting": "[5]", "value": "metabolite_detected"}
    ]},
    {"smiles": "Cc1ccc2cccc(OS(=O)(=O)CCCN)c2n1", "values": [
      {"measurement": "Drug metabolism", "setting": "Liver", "value": "metabolite_detected"},
      {"measurement": "Drug metabolism", "setting": "Serum [6]", "value": "metabolite_detected"},
      {"measurement": "Retention_time", "setting": "[7]", "value": 6.5, "unit": "min"}
    ]},
    {"smiles": "CC(C)C[C@H](N)C(=O)NCCCS(=O)(=O)Oc1ccc(Cl)c2cccnc12", "values": [
      {"measurement": "inhibition (INH)", "setting": "[8]", "value": "Active"}
    ]},
    {"smiles": "Cc1ccc2cccc(OS(=O)(=O)CCCCNC(=O)[C@@H](N)CC(C)C)c2n1", "values": [
      {"measurement": "Drug metabolism", "setting": "[9]", "value": "metabolite_detected"}
    ]},
    {"smiles": "CC(C)C[C@H](N)C(=O)NCCCS(=O)(=O)Oc1ccc(Cl)cc1", "values": [
      {"measurement": "Drug metabolism", "setting": "[10]", "value": "metabolite_detected"},
      {"measurement": "pKa", "setting": "[11]", "value": 9.6},
      {"measurement": "Drug metabolism", "setting": "[12]", "value": "metabolite_detected"}
    ]},
    {"smiles": "CC(C)C[C@H](N)C(=O)NCCCCS(=O)(=O)Oc1ccc(Cl)c2cccnc12", "values": [
      {"measurement": "inhibition (INH)", "setting": "[8]", "value": "Active"}
    ]},
    {"smiles": "CC(C)C[C@H](N)C(=O)NCCCS(=O)(=O)Oc1ccc(C(F)(F)F)cc1", "values": [
      {"measurement": "Drug metabolism", "setting": "[13]", "value": "metabolite_detected"},
      {"measurement": "pKa", "setting": "[11]", "value": 8.9},
      {"measurement": "Drug metabolism", "setting": "[12]", "value": "metabolite_detected"}
    ]},
    {"smiles": "Cc1ccc2cccc(OS(=O)(=O)CCCN=[N+]=[N-])c2n1", "values": [
      {"measurement": "remaining", "setting": "[14]", "value": 88, "unit": "%"},
      {"measurement": "Stability", "setting": "Serum [15]", "value": "Stable"},
      {"measurement": "Retention_time", "setting": "[7]", "value": 17.5, "unit": "min"}
    ]},
    {"smiles": "Cc1ccc2cccc(OS(=O)(=O)CCCNC(=O)[C@@H](N)CC(C)C)c2n1", "values": [
      {"measurement": "Drug metabolism", "setting": "Serum [16]", "value": "metabolite_detected"},
      {"measurement": "Drug metabolism", "setting": "[17]", "value": "metabolite_notdetected"},
      {"measurement": "pKa", "setting": "[11]", "value": 10.9},
      {"measurement": "metabolised at 24 h, 5000 µM", "setting": "[18]", "value": 35, "unit": "%"},
      {"measurement": "Drug metabolism", "setting": "[19]", "value": "metabolite_detected"},
      {"measurement": "Retention_time", "setting": "[7]", "value": 21, "unit": "min"},
      {"measurement": "Drug metabolism", "setting": "[20]", "value": "metabolite_detected"},
      {"measurement": "Drug metabolism", "setting": "[21]", "value": "metabolite_detected"},
      {"measurement": "Drug metabolism", "setting": "[22]", "value": "metabolite_detected"},
      {"measurement": "Drug metabolism", "setting": "[23]", "value": "metabolite_notdetected"},
      {"measurement": "Drug metabolism", "setting": "[24]", "value": "metabolite_detected"},
      {"measurement": "Drug metabolism", "setting": "Serum [25]", "value": "metabolite_detected"}
    ]},
    {"smiles": "Cc1ccc2cccc(OS(=O)(=O)CCNC(=O)[C@@H](N)CC(C)C)c2n1", "values": [
      {"measurement": "Drug metabolism", "setting": "[26]", "value": "metabolite_detected"}
    ]},
    {"smiles": "CC(C)C[C@H](N)C(=O)NCCCS(=O)(=O)Oc1ccc(S(N)(=O)=O)cc1", "values": [
      {"measurement": "Drug metabolism", "setting": "[27]", "value": "metabolite_detected"},
      {"measurement": "pKa", "setting": "[11]", "value": 8.3},
      {"measurement": "Drug metabolism", "setting": "[12]", "value": "metabolite_detected"}
    ]},
    {"smiles": "Oc1ccc(C(F)(F)F)cc1", "values": [
      {"measurement": "Drug metabolism", "setting": "[5]", "value": "metabolite_detected"}
    ]},
    {"smiles": "Cc1ccc2cccc(O)c2n1", "note": "[8-HYDROXY QUINALDINE]", "values": [
      {"measurement": "Drug metabolism", "setting": "Serum [6]", "value": "metabolite_detected"},
      {"measurement": "Drug metabolism", "setting": "[2]", "value": "metabolite_detected"},
      {"measurement": "Retention_time", "setting": "[7]", "value": 4.6, "unit": "min"},
      {"measurement": "Drug metabolism", "setting": "[4]", "value": "metabolite_detected"}
    ]},
    {"smiles": "Oc1ccc(Cl)c2cccnc12", "note": "[CLOXYQUIN]", "values": [
      {"measurement": "Ki", "setting": "[28]", "value": 190, "unit": "nM"}
    ]},
    {"smiles": "Oc1ccc(Cl)cc1", "note": "[PARACHLOROPHENOL]", "values": [
      {"measurement": "Drug metabolism", "setting": "[3]", "value": "metabolite_detected"}
    ]}
  ]
}
